Activity calls are given as the source filed them. The rule behind the calls is not given here.
Tests used:
[1] = tested on: NCI-H1299; test: Antiproliferative activity against human NCI-H1299 cells assessed as inhibition of cell growth at 0.1 uM after 72 hrs by MTT assay relative to control; type: functional; settings: NCI-H1299, 72 h, read-out: GI
Summary of the method: (§1)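 Cells in RPMI 1640 are seeded at 4,000 cells/well and held 24 h at 37 °C, 5% CO2. Medium is replaced with compound-containing medium (DMSO ≤0.25%) for 72 h at 37 °C. MTT read-out by absorbance at 570 nm. Quadruplicate wells, repeated three times; values are means of three independent experiments.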

[2] = tested on: NCI-H1299; test: Antiproliferative activity against human NCI-H1299 cells assessed as inhibition of cell growth at 1 uM after 72 hrs by MTT assay relative to control; type: functional; settings: NCI-H1299, 72 h, read-out: GI; summary of the method: as §1
[3] = tested on: NCI-H1299; test: Antiproliferative activity against human NCI-H1299 cells assessed as inhibition of cell growth at 10 uM after 72 hrs by MTT assay relative to control; type: functional; settings: NCI-H1299, 72 h, read-out: GI; summary of the method: as §1
[4] = tested on: MCF7; test: Antiproliferative activity against human MCF7 cells after 72 hrs by MTT assay; type: functional, cell-based; settings: MCF7, 72 h; summary of the method: as §1
[5] = tested on: A549; test: Antiproliferative activity against human A549 cells after 72 hrs by MTT assay; type: functional, cell-based; settings: A549, 72 h; summary of the method: as §1
[6] = molecular target: T1, Heat shock protein HSP90 (Homo sapiens) (UniProt P07900+P08238); test: Inhibition of monoclonal antibody binding to HSP90 (unknown origin) by immunoprecipitation-based Western blot analysis; type: protein assay
[7] = molecular target: T1, Heat shock protein HSP90 (Homo sapiens); test: Inhibition of HSP90 in human MCF7 cells assessed as reduction in AKT expression at 4 uM by coimmunoprecipitation-based Western blot assay; type: cell-based
Summary of the method: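 Cells are treated with 4 μM. Anti-Hsp90 or anti-Akt antibodies are added to the supernatants, and immune complexes are pulled down with protein A agarose. Complexes are eluted by boiling in loading buffer and immunoblotted with anti-Hsp90 or anti-Akt antibodies.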

[8] = molecular target: T1, Heat shock protein HSP90 (Homo sapiens); test: Induction of HSP90-mediated AKT degradation in human MCF7 cells assessed as increase in ubiquitinated AKT expression at 4 uM by coimmunoprecipitation-based Western blot assay; type: cell-based
[9] = tested on: MCF7; test: Cell cycle arrest in human MCF7 cells assessed as accumulation at G1 phase at 1 uM after 48 hrs by propidium iodide staining-based flow cytometry (reference value: 60.61%); type: functional
Summary of the method: (§2)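 5×10^4 cells are seeded, incubated overnight, then treated 48 h. Cells are washed in cold PBS and fixed in 70% ethanol at −20 °C for 12 h. They are then stained with 100 µg/mL RNase plus 50 µg/mL PI in PBS, 37 °C for 30 min. DNA content is measured by flow cytometry.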

[10] = tested on: MCF7; test: Cell cycle arrest in human MCF7 cells assessed as accumulation at G2 phase at 1 uM after 48 hrs by propidium iodide staining-based flow cytometry (reference value: 22.74%); type: functional; summary of the method: as §2
[11] = tested on: MCF7; test: Induction of apoptosis in human MCF7 cells assessed as cell rounding at 0.5 to 4 uM after 36 hrs by hoechst 33258 staining-based fluorescence microscopy; type: functional
Summary of the method: (§3)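 Approximately 5×10^4 cells per well are exposed to 0, 0.5, 1.0, 2.0 or 4.0 μM for 36 h. Cells are PBS-washed and fixed in 4% paraformaldehyde for 30 min. They are stained with 20 μg/ml Hoechst 33258 for 15 min at room temperature in the dark, and nuclear morphology is examined by fluorescence microscopy.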

[12] = tested on: MCF7; test: Induction of apoptosis in human MCF7 cells assessed as rounding of nuclei at 0.5 to 4 uM after 36 hrs by hoechst 33258 staining-based fluorescence microscopy; type: functional, cell-based; summary of the method: as §3
[13] = tested on: MCF7; test: Induction of apoptosis in human MCF7 cells assessed as condensation of chromosome at 0.5 to 4 uM after 36 hrs by hoechst 33258 staining-based fluorescence microscopy; type: functional, cell-based; summary of the method: as §3
[14] = tested on: MCF7; test: Induction of apoptosis in human MCF7 cells assessed as peripherization of chromosome at 0.5 to 4 uM after 36 hrs by hoechst 33258 staining-based fluorescence microscopy; type: functional, cell-based; summary of the method: as §3
[15] = tested on: MCF7; test: Induction of apoptosis in human MCF7 cells assessed as increase in early apoptotic cells at 0.5 to 4 uM after 36 hrs by Annexin V-FITC/propidium iodide double staining-based flow cytometry relative to control; type: functional
Summary of the method: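 Cells (1×10^5/well) are cultured 24 h, then treated in triplicate for 36 h at 0.5, 1.0, 2.0 or 4.0 μM. Vehicle is 1‰ DMSO in complete medium. Cells are stained with FITC-Annexin V and PI for 15 min in the dark and analysed by flow cytometry. Mean±SD of three independent experiments.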

[16] = tested on: MCF7; test: Antiinvasive activity in human MCF7 cells after 24 hrs by crystal violet dye-based transwell matrix penetration assay; type: functional, cell-based
Summary of the method: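 Matrigel-coated transwell invasion chambers, 1×10^4 cells seeded in the upper chamber, 37 °C for 24 h. Non-invaded cells are swabbed off. Invaded cells on the underside are fixed in 1% paraformaldehyde, stained with crystal violet and counted in ten random 200× fields per well. Result is the mean cells per field, from three independent experiments.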

[17] = tested on: MCF7; test: Cell cycle arrest in human MCF7 cells assessed as increase in accumulation at G2 phase after 48 hrs by propidium iodide staining-based flow cytometry; type: functional; summary of the method: as §2
[18] = tested on: MCF7; test: Cell cycle arrest in human MCF7 cells assessed as accumulation at G2 phase at 4 uM after 48 hrs by propidium iodide staining-based flow cytometry (reference value: […])

Compound: COc1cc(OC)c(OC)cc1CC(=O)c1ccc2c(c1OC)C=CC(C)(C)O2
- inhibition of growth at 0.1 µM [1]: 15.3%
- inhibition of growth at 1 µM [2]: 40.3%
- inhibition of growth at 10 µM [3]: 72.1%
- IC50 [4]: 2510 nM
- IC50 [5]: 3.46 µM
- inhibition [6]: Dose-dependent effect
- inhibition [7]: Active
- Activity [8]: Active
- Activity [9]: 55.26%
- Activity [10]: 21.55%
- Activity [11]: Active
- Activity [12]: Active
- Activity [13]: Active
- Activity [14]: Active
- Activity [15]: 13.6 - 71.8%
- Activity [16]: Dose-dependent effect
- Activity [17]: Dose-dependent effect
- Activity [18]: 29.58%

Source: ChEMBL document CHEMBL4340510, “Design, synthesis, and biological evaluation of truncated deguelin derivatives as Hsp90 inhibitors” (Eur J Med Chem, 2019)
